pIC50: −log10 of the molar value. Values belong to the compound of their own block, whether it stands above or below them.
Columns and labels:
Toll-like receptor 4 [1] = molecular target: T1, Toll-like receptor 4 (Homo sapiens, UniProt O00206); experiment: Antagonist activity at human TLR4 expressed in HEK blue cells coexpressing MD-2/CD14 assessed as inhibition of LPS-induced NF-kappaB activation-mediated SEAP production after 24 hrs; format: cell-based; conditions: for pIC50: read-out: IC50
In short: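 HEK293 cells stably carrying human TLR4, MD-2, CD14 and an NF-κB-inducible SEAP reporter were seeded at 4×10^4/well, grown 24 h, then switched to unsupplemented DMEM. Cells were treated with 20 ng/mL LPS plus compound (1.56–100 µM; from 10 mM DMSO stocks) for 24 h. Supernatant SEAP was read with QUANTI-Blue at OD620 after 15–30 min at 37°C. Two independent experiments in triplicate.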

HCN4 channel [2] = experiment: Inhibition of HCN4 (unknown origin) expressed in COS7 cells assessed as Tdeact time at 10 uM at -40 mV holding potential measured at +50 mV by pach clamp electrophysiology assay (reference value: 92.9 +/- 9.5 milliseconds); conditions: Homo sapiens
HCN2 channel [3] = experiment: Inhibition of HCN2 (unknown origin) expressed in COS7 cells assessed as Tact time at 10 uM at -40 mV holding potential measured at -120 mV by pach clamp electrophysiology assay (reference value: 242.9 +/- 24 milliseconds); conditions: Homo sapiens
HCN4 channel [4] = experiment: Inhibition of HCN4 (unknown origin) expressed in COS7 cells assessed as amplitude of inward current (I/I0 ratio) at 10 uM at -40 mV holding potential by pach clamp electrophysiology assay; conditions: Homo sapiens
HCN4 channel [5] = experiment: Inhibition of HCN4 (unknown origin) expressed in COS7 cells assessed as change in half activation potential at 10 uM at -40 mV holding potential by pach clamp electrophysiology assay; conditions: Homo sapiens
[6] = Cytotoxicity against human HEK-Blue cells assessed as decrease in cell viability up to 100 uM after 24 hrs by CCK-8 assay; format: cell-based
In short: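 HEK-Blue hTLR4 cells were incubated with 40 ng/mL LPS and compound (0–100 µM) for 24 h. Viability was measured by CCK-8 absorbance at 450 nm.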

Toll-like receptor 4 [7] = molecular target: T1, Toll-like receptor 4; experiment: Antagonist activity at human TLR4 expressed in HEK blue cell lysates assessed as inhibition of LPS-induced TLR4 protein expression at 10 uM after 24 hrs by Western blot method relative to control
In short: (§1)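 HEK-Blue hTLR4 cells at 1×10^6/well were grown 24 h in DMEM + 10% FBS, then switched to unsupplemented DMEM. Cells were treated with 40 ng/mL LPS and compound (0–20 µM) for 24 h, then lysed on ice. Protein was measured by BCA, run on 10% SDS-PAGE and blotted to PVDF. Blots were probed with anti-TLR4 (overnight, 4°C) with ECL detection; GAPDH served as loading control.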

HCN2 channel [8] = experiment: Inhibition of HCN2 (unknown origin) expressed in COS7 cells assessed as change in half activation potential at 10 uM at -40 mV holding potential by pach clamp electrophysiology assay; conditions: Homo sapiens
[9] = molecular target: T2, Toll-like receptor 4 (Mus musculus) (UniProt Q9QUK6); experiment: Antagonist activity at TLR4 in mouse RAW264.7 cells assessed as inhibition of LPS-induced NO production after 24 hrs by Griess assay; format: cell-based
T2 sequence (whole entry): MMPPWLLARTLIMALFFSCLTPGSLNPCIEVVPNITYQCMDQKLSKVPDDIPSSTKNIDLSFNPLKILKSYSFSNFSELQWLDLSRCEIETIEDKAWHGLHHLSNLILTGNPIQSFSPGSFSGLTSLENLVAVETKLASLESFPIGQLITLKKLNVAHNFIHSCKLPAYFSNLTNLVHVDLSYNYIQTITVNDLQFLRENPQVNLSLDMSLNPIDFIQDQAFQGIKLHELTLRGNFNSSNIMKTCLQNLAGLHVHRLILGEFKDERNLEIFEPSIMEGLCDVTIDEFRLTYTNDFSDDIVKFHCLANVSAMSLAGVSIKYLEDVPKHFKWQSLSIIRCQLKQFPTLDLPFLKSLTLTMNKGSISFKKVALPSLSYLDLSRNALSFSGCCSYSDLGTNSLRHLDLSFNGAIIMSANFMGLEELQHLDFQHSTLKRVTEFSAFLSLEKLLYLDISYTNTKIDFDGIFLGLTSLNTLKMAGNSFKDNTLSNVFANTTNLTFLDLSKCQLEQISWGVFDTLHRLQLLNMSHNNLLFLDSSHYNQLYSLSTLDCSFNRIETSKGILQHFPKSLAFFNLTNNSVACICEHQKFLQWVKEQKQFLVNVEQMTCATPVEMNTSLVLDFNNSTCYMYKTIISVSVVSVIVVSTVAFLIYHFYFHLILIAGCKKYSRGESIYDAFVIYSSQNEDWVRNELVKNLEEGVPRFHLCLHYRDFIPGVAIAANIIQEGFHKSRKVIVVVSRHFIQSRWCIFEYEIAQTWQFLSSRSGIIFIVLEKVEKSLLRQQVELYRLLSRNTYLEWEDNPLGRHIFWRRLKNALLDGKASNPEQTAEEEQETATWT
In short: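 RAW264.7 or BV-2 cells were seeded at 50,000/well in DMEM + 10% FBS with penicillin/streptomycin and pre-incubated 24 h at 37°C, 5% CO2. Medium was replaced with unsupplemented DMEM. Cells were treated with 40 ng/mL LPS plus graded compound for 24 h. Supernatant nitrite was read by Griess reaction (sulfanilic acid/phosphoric acid, then naphthylethylenediamine, 10 min each) against a nitrite standard.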

Toll-like receptor 4 [10] = molecular target: T1, Toll-like receptor 4; experiment: Antagonist activity at TLR4 in human PBMC assessed as inhibition of LPS-induced TNFalpha production at 20 uM after 24 hrs by ELISA relative to control; format: cell-based
In short: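 Human PBMC at 1×10^6 cells/well in RPMI 1640 were given compound with or without 10 ng/mL LPS for 24 h at 37°C, 5% CO2. Supernatants were frozen at −80°C, then TNF-α was quantified by sandwich ELISA against a recombinant human standard. Each sample was run in triplicate; three independent experiments, mean ± SD.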

[11] = molecular target: Toll-like receptor 4 (Mus musculus) (UniProt Q9QUK6); experiment: Antagonist activity at TLR4 in mouse BV2 cells assessed as inhibition of LPS-induced NO production after 24 hrs by Griess assay
Toll-like receptor 4 [12] = molecular target: T1, Toll-like receptor 4; experiment: Antagonist activity at human TLR4 expressed in HEK blue cell lysates assessed as inhibition of LPS-induced TLR4 protein expression after 24 hrs by Western blot method; in short: as §1
HCN4 channel [13] = experiment: Inhibition of HCN4 (unknown origin) expressed in COS7 cells assessed as Tact time at 10 uM at -40 mV holding potential measured at -120 mV by pach clamp electrophysiology assay (reference value: 780.9 +/- 59.2 milliseconds); conditions: Homo sapiens
HCN2 channel [14] = experiment: Inhibition of HCN2 (unknown origin) expressed in COS7 cells assessed as Tdeact time at 10 uM at -40 mV holding potential measured at +50 mV by pach clamp electrophysiology assay (reference value: 66 +/- 4.2 milliseconds); conditions: Homo sapiens
HCN2 channel [15] = experiment: Inhibition of HCN2 (unknown origin) expressed in COS7 cells assessed as amplitude of inward current (I/I0 ratio) at 10 uM at -40 mV holding potential by pach clamp electrophysiology assay; conditions: Homo sapiens

T1 sequence (O00206 whole entry): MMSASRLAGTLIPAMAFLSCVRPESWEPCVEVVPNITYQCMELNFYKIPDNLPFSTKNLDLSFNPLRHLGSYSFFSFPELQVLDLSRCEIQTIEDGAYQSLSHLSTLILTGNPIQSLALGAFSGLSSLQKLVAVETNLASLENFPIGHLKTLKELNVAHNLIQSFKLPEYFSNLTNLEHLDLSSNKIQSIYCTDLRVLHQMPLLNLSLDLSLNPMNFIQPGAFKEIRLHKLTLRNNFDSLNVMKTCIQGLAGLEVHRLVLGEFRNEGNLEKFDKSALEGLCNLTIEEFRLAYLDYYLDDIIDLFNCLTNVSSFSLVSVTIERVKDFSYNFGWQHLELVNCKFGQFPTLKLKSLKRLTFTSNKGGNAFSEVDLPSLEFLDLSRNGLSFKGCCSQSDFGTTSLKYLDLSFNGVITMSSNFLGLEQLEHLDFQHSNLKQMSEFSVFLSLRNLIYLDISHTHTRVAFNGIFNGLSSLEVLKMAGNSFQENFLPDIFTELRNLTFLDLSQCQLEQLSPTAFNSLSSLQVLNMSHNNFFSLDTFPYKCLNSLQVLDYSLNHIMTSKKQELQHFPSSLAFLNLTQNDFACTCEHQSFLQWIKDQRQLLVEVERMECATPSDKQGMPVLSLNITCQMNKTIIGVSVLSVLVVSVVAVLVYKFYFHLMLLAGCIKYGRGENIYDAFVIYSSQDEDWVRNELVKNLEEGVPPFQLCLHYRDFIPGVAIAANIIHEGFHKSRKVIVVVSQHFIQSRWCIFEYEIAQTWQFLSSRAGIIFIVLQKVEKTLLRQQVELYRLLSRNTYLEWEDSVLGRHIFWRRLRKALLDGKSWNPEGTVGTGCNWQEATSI

pIC50 (Toll-like receptor 4 [1]): 4.91
SMILES: OC(CNc1ccc2c(c1)-c1ccccc1C2)COc1cccc2[nH]c3ccccc3c12 (stereo not given)

pIC50 (Toll-like receptor 4 [1]): 4.82
SMILES: Cc1nn(Cc2ccccc2Cl)c(C)c1CN(C)CC(O)CCOc1cccc2[nH]c3ccccc3c12 (stereo not given)

pIC50 (Toll-like receptor 4 [1]): 4.46
SMILES: Cc1nn(Cc2ccccc2F)c(C)c1CN(C)CC(O)COc1cccc2[nH]c3ccccc3c12 (stereo not given)

TIME (HCN4 channel [2]): 2.22e-05 h
TIME (HCN2 channel [3]): 0.000248 h
Ratio (HCN4 channel [4]): 0.5
V1/2 (HCN4 channel [5]): -28.8 mV
inhibition (Toll-like receptor 4 [7]): > 90%
V1/2 (HCN2 channel [8]): -21.4 mV
inhibition [9]: Dose-dependent effect
inhibition (Toll-like receptor 4 [10]): 80%
inhibition [11]: Dose-dependent effect
inhibition (Toll-like receptor 4 [12]): Dose-dependent effect
TIME (HCN4 channel [13]): 0.000597 h
TIME (HCN2 channel [14]): 1.47e-05 h
pIC50 (Toll-like receptor 4 [1]): 4.90
Ratio (HCN2 channel [15]): 0.7
SMILES: Cc1nn(Cc2ccccc2Cl)c(C)c1CN(C)CC(O)COc1cccc2[nH]c3ccccc3c12 (stereo not given)
Activity [6]: Non-Toxic

Ratio (HCN4 channel [4]): 0.82
IC50 (Toll-like receptor 4 [1]): Not Active
Ratio (HCN2 channel [15]): 1
SMILES: OC(CNc1ccc(F)cc1)COc1cccc2[nH]c3ccccc3c12 (stereo not given)

Ratio (HCN4 channel [4]): 0.75
pIC50 (Toll-like receptor 4 [1]): 4.47
Ratio (HCN2 channel [15]): 0.73
SMILES: CCOc1ccc(OCC(O)CN(C)Cc2c(C)nn(Cc3ccccc3Cl)c2C)cc1 (stereo not given)

pIC50 (Toll-like receptor 4 [1]): 4.66
SMILES: OC(CNc1ccc(-c2ccccc2)cc1)COc1cccc2[nH]c3ccccc3c12 (stereo not given)

pIC50 (Toll-like receptor 4 [1]): 4.68
SMILES: O=C(c1ccccc1)c1cc(Cl)ccc1NCC(O)COc1cccc2[nH]c3ccccc3c12 (stereo not given)

IC50 (Toll-like receptor 4 [1]): Not Active
SMILES: CCOc1ccc(OCCC(O)CN(C)Cc2c(C)nn(Cc3ccccc3F)c2C)cc1 (stereo not given)

pIC50 (Toll-like receptor 4 [1]): 4.49
SMILES: COc1ccccc1OCCNCC(O)CCOc1cccc2[nH]c3ccccc3c12 (stereo not given)

Second part, the compound before the results:

SMILES: CCOc1ccc(OCCC(O)CN(C)Cc2c(C)nn(Cc3ccc(Cl)cc3)c2C)cc1 (stereo not given)
pIC50 (Toll-like receptor 4 [1]): 4.59

SMILES: CCOc1ccc(OCC(O)CNCCOc2ccccc2OC)cc1 (stereo not given)
IC50 (Toll-like receptor 4 [1]): Not Active

SMILES: C/N=C/c1cn(CC(O)COc2cccc3[nH]c4ccccc4c23)cn1 (stereo not given)
IC50 (Toll-like receptor 4 [1]): Not Active

SMILES: CCOc1ccc(OCCC(O)CN(C)Cc2c(C)nn(Cc3ccccc3C)c2C)cc1 (stereo not given)
pIC50 (Toll-like receptor 4 [1]): 4.26

SMILES: CCCc1ccc(OCCC(O)CN(C)Cc2c(C)nn(Cc3ccccc3Cl)c2C)cc1 (stereo not given)
pIC50 (Toll-like receptor 4 [1]): 4.61

SMILES: Cc1nn(Cc2ccccc2)c(C)c1CN(C)CC(O)COc1cccc2[nH]c3ccccc3c12 (stereo not given)
pIC50 (Toll-like receptor 4 [1]): 4.50

SMILES: Cc1nn(Cc2ccccc2Cl)c(C)c1CN(C)CC(O)CCOc1ccc(C(C)(C)C)cc1 (stereo not given)
pIC50 (Toll-like receptor 4 [1]): 4.78

SMILES: OC(CNc1ccc2ccccc2c1)COc1cccc2[nH]c3ccccc3c12 (stereo not given)
pIC50 (Toll-like receptor 4 [1]): 4.54

SMILES: CCOc1ccc(OCCC(O)CNCCOc2ccccc2OC)cc1 (stereo not given)
IC50 (Toll-like receptor 4 [1]): Not Active

SMILES: Cc1nn(Cc2ccccc2Cl)cc1CN(C)CC(O)COc1cccc2[nH]c3ccccc3c12 (stereo not given)
IC50 (Toll-like receptor 4 [1]): Not Active

SMILES: O=C1c2ccccc2C(=O)c2cc(NCC(O)COc3cccc4[nH]c5ccccc5c34)ccc21 (stereo not given)
IC50 (Toll-like receptor 4 [1]): Not Active

SMILES: CCOc1ccc(OCCC(O)CN(C)Cc2c(C)nn(Cc3ccccc3Cl)c2C)cc1 (stereo not given)
IC50 (Toll-like receptor 4 [1]): Not Active

SMILES: COc1ccccc1OCCNCC(O)COc1cccc2[nH]c3ccccc3c12 (stereo not given) [CARVEDILOL]
pIC50 (Toll-like receptor 4 [1]): 4.48

SMILES: CCc1ccc(OCCC(O)CN(C)Cc2c(C)nn(Cc3ccccc3Cl)c2C)cc1 (stereo not given)
pIC50 (Toll-like receptor 4 [1]): 4.58

SMILES: Cc1ccc(OCCC(O)CN(C)Cc2c(C)nn(Cc3ccccc3Cl)c2C)cc1 (stereo not given)
pIC50 (Toll-like receptor 4 [1]): 4.29

SMILES: Cc1nn(Cc2ccccc2Cl)c(C)c1CN(C)CC(O)CCOc1ccc(F)cc1 (stereo not given)
pIC50 (Toll-like receptor 4 [1]): 4.26

SMILES: Cc1nn(Cc2ccc(Cl)cc2)c(C)c1CN(C)CC(O)COc1cccc2[nH]c3ccccc3c12 (stereo not given)
pIC50 (Toll-like receptor 4 [1]): 4.87
